Data: ChEMBL document CHEMBL1132280, “Discovery of potent and selective SH2 inhibitors of the tyrosine kinase ZAP-70” (J Med Chem, 1999)
Square brackets hold non-standard residues; d marks the D form. Peptide text beside a SMILES is read from it. pY = N[C@@H](Cc1ccc(OP(=O)(O)O)cc1)C(=O)O

Tests used:
Parameters in all cases: species or system Escherichia coli
[1] = molecular target: Proto-oncogene tyrosine-protein kinase Src (Homo sapiens, UniProt P12931); assay: Binding affinity against Src SH2 domain
[2] = molecular target: Tyrosine-protein kinase SYK (Homo sapiens, UniProt P43405); assay: Binding affinity against Syk protein tyrosine kinase SH2 domain
[3] = molecular target: Growth factor receptor-bound protein 2 (Homo sapiens, UniProt P62993); assay: Binding affinity against Growth factor receptor bound protein 2
Method in brief: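 Fluorescence polarization competition assay using human Grb2 SH2 (residues 55–152), expressed in E. coli BL21(DE3) and purified on phosphotyrosine-agarose. Compounds were serially diluted 1:2 across 1000–0.04 μM in 20 mM phosphate pH 7.4 with 100 mM NaCl, 10 mM DTT, 4% DMSO, 1 mM EDTA and 0.1% bovine γ-globulin. They were added to 1.25 µM protein premixed with 20 nM fluorescein-labelled peptide (ex 485/em 530 nm). IC50 was taken from percent tracer bound relative to vehicle, as the mean of ≥3 experiments.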

[4] = molecular target: T1, Tyrosine-protein kinase ZAP-70 (Homo sapiens, UniProt P43403); assay: Binding affinity against SH2 domain of Zeta-chain (TCR) associated protein kinase 70 kDa
T1 sequence (P43403 whole entry): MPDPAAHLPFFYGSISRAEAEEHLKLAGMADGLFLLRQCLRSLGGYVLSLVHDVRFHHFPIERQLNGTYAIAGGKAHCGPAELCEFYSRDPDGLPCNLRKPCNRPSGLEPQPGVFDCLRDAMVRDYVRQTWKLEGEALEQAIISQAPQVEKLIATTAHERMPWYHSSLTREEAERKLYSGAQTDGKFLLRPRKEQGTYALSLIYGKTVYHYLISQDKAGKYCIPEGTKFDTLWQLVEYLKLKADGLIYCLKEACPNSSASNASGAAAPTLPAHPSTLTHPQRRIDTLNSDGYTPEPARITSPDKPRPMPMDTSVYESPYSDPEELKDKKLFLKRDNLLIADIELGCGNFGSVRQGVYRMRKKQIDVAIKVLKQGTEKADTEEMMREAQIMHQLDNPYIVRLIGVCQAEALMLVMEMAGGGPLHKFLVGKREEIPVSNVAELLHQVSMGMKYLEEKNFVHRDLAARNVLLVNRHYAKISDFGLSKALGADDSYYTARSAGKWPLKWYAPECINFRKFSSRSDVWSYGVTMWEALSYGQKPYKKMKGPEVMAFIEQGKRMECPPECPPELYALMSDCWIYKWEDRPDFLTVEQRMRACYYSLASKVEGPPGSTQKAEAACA

Chain of Proto-oncogene tyrosine-protein kinase Src (P12931 2-536 limits assumed): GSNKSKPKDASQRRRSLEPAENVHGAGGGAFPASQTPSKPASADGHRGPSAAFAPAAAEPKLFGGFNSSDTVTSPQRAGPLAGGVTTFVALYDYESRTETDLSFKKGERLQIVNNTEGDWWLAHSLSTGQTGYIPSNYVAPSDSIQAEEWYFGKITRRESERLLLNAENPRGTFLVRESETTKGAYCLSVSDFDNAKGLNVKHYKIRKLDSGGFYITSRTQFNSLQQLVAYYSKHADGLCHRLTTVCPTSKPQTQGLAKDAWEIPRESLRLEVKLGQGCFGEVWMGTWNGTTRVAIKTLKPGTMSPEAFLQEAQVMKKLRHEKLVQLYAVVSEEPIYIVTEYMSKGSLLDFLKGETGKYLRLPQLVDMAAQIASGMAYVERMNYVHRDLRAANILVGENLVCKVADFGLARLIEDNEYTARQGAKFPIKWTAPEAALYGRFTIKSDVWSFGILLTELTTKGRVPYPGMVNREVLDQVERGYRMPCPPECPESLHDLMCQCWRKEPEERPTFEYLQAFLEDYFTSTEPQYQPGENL

| SMILES | IC50 [1] [µM] | IC50 [2] [µM] | IC50 [3] [µM] | IC50 [4] [µM] |
| --- | --- | --- | --- | --- |
| CC(=O)N[C@@H](Cc1ccc(OP(=O)(O)O)cc1)C(=O)N[C@@H](CC(=O)O)C(=O)N[C@H](C(=O)N[C@@H](CC(C)C)C(N)=O)C(C)C (Ac-[pY]DVL-NH2) | 261 | 389 |  | 328 |
| C[C@H](NC(=O)[C@H](Cc1ccc(OP(=O)(O)O)cc1)NC(=O)Cc1cccs1)c1nc(Cc2ccc(C(F)(F)F)cc2)no1 | 143 | > 500 |  |  |
| C[C@H](NC(=O)[C@H](Cc1ccc(OP(=O)(O)O)cc1)NC(=O)Cc1c[nH]c2ccccc12)c1nc(Cc2ccc(C(F)(F)F)cc2)no1 | 62 | 433 |  |  |
| CC(=O)N[C@@H](Cc1ccc(OP(=O)(O)O)cc1)C(=O)N[C@@H](CO)c1nc(Cc2ccc3ccccc3c2)no1 | 99 | > 500 | 479 |  |
| CC(=O)N[C@@H](Cc1ccc(OP(=O)(O)O)cc1)C(=O)N[C@@H](CO)c1nc(Cc2ccc(Cl)c(Cl)c2)no1 | 75 | > 500 | > 500 |  |
| CC(=O)N[C@@H](Cc1ccc(OP(=O)(O)O)cc1)C(=O)N[C@@H](CCC(N)=O)c1nc(Cc2ccc(Cl)c(Cl)c2)no1 | 206 | > 500 | 441 |  |
| CC(=O)N[C@@H](Cc1ccc(OP(=O)(O)O)cc1)C(=O)N[C@@H](C)c1nc(Cc2ccc3ccccc3c2)no1 | 64 | > 500 | > 500 |  |
| CC(=O)N[C@@H](Cc1ccc(OP(=O)(O)O)cc1)C(=O)N[C@@H](C)c1nc(Cc2ccc(C(F)(F)F)cc2)no1 | 210 | > 500 | > 500 |  |
| CC(=O)N[C@@H](Cc1ccc(OP(=O)(O)O)cc1)C(=O)N[C@@H](C)c1nc(Cc2ccc(I)cc2)no1 | 18 | 472 |  |  |
| CC(=O)N[C@@H](Cc1ccc(OP(=O)(O)O)cc1)C(=O)N[C@@H](C)c1nc(Cc2ccc(I)c(Br)c2)no1 | 40 | > 500 |  |  |
| CC(=O)N[C@@H](Cc1ccc(OP(=O)(O)O)cc1)C(=O)N[C@@H](CCC(N)=O)c1nc(Cc2ccc(Cl)cc2)no1 | 205 | > 500 |  |  |
| CC(=O)N[C@@H](Cc1ccc(OP(=O)(O)O)cc1)C(=O)N[C@@H](C)c1nc(Cc2ccc(I)c(Cl)c2)no1 | 50 | 464 |  |  |
| CC(=O)N[C@@H](Cc1ccc(OP(=O)(O)O)cc1)C(=O)N[C@@H](CCC(N)=O)c1nc(Cc2ccc(C(C)C)cc2)no1 | 96 | > 500 |  |  |
| CC(=O)N[C@@H](Cc1ccc(OP(=O)(O)O)cc1)C(=O)N[C@@H](C)c1nc(Cc2ccc(F)cc2)no1 | 200 | > 500 |  |  |
| CC(=O)N[C@@H](Cc1ccc(OP(=O)(O)O)cc1)C(=O)N[C@@H](CCC(N)=O)c1nc(Cc2cccc(Cl)c2)no1 | 259 | > 500 |  |  |
| CC(=O)N[C@@H](Cc1ccc(OP(=O)(O)O)cc1)C(=O)N[C@@H](CO)c1nc(Cc2ccc(Cl)cc2)no1 | 149 | > 500 |  |  |
| CC(=O)N[C@@H](Cc1ccc(OP(=O)(O)O)cc1)C(=O)N[C@@H](CCc1ccccc1)c1nc(Cc2ccc(Cl)c(Cl)c2)no1 | 60 | 250 | 340 |  |
| C[C@H](NC(=O)[C@H](Cc1ccc(OP(=O)(O)O)cc1)NC(=O)Cc1ccccc1)c1nc(Cc2ccc(C(F)(F)F)cc2)no1 | 123 | > 500 |  |  |
| C[C@H](NC(=O)[C@H](Cc1ccc(OP(=O)(O)O)cc1)NC(=O)Cc1ccc2ccccc2c1)c1nc(Cc2ccc(C(F)(F)F)cc2)no1 | 49 | 302 |  |  |
| C[C@H](NC(=O)[C@H](Cc1ccc(OP(=O)(O)O)cc1)NC(=O)Cc1ccc(F)c(F)c1)c1nc(Cc2ccc(C(F)(F)F)cc2)no1 | 130 | 397 |  |  |

More lines, now with the values ahead:

| IC50 [1] [µM] | IC50 [2] [µM] | IC50 [3] [µM] | IC50 [4] [µM] | SMILES |
| --- | --- | --- | --- | --- |
| 45 | > 500 |  |  | CC(=O)N[C@@H](Cc1ccc(OP(=O)(O)O)cc1)C(=O)N[C@@H](C)c1nc(Cc2ccc(Cl)c(Br)c2)no1 |
| 87 | > 500 |  |  | COc1ccc(CC(=O)N[C@@H](Cc2ccc(OP(=O)(O)O)cc2)C(=O)N[C@@H](C)c2nc(Cc3ccc(C(F)(F)F)cc3)no2)cc1 |
| 95 | 323 | > 500 |  | CC(=O)N[C@@H](Cc1ccc(OP(=O)(O)O)cc1)C(=O)N[C@@H](CCc1ccccc1)c1nc(Cc2ccc(C(F)(F)F)cc2)no1 |
| 68 | > 500 |  |  | CC(=O)N[C@@H](Cc1ccc(OP(=O)(O)O)cc1)C(=O)N[C@@H](C)c1nc(Cc2cccc(Cl)c2)no1 |
| 282 | > 500 | > 500 |  | CC(=O)N[C@@H](Cc1ccc(OP(=O)(O)O)cc1)C(=O)N[C@@H](CO)c1nc(Cc2ccc(C(F)(F)F)cc2)no1 |
| 31 | > 500 |  |  | CC(=O)N[C@@H](Cc1ccc(OP(=O)(O)O)cc1)C(=O)N[C@@H](C)c1nc(Cc2ccc(Br)cc2)no1 |
| 132 | > 500 |  |  | CC(=O)N[C@@H](Cc1ccc(OP(=O)(O)O)cc1)C(=O)N[C@@H](CO)c1nc(Cc2ccc(F)cc2)no1 |
| 20 |  |  |  | CC(=O)N[C@@H](CC(N)=O)C(=O)N[C@@H](CCC(N)=O)C(=O)N[C@@H](CC(C)C)C(=O)N[C@@H](Cc1ccc(OP(=O)(O)O)cc1)C(=O)N[C@@H](CC(N)=O)C(=O)N[C@@H](CCC(=O)O)C(=O)N[C@@H](CC(C)C)C(=O)N[C@@H](CC(N)=O)C(=O)N[C@@H](CC(C)C)C(=O)NCC(=O)N[C@@H](CCCN=C(N)N)C(=O)N[C@@H](CCCN=C(N)N)C(=O)N[C@@H](CCC(=O)O)C(=O)N[C@@H](CCC(=O)O)C(=O)N[C@@H](Cc1ccc(OP(=O)(O)O)cc1)C(=O)N[C@@H](CC(=O)O)C(=O)N[C@H](C(=O)N[C@@H](CC(C)C)C(=O)N[C@@H](CC(=O)O)C(N)=O)C(C)C |
| 161 | 318 | > 500 |  | O=C(Cc1ccccc1)N[C@@H](Cc1ccc(OP(=O)(O)O)cc1)C(=O)N[C@@H](CO)c1nc(Cc2ccc(C(F)(F)F)cc2)no1 |
| 135 | > 500 |  |  | CC(=O)N[C@@H](Cc1ccc(OP(=O)(O)O)cc1)C(=O)N[C@@H](CCC(N)=O)c1nc(Cc2cccc3ccccc23)no1 |
| 98 | > 500 |  |  | CC[C@H](NC(=O)[C@H](Cc1ccc(OP(=O)(O)O)cc1)NC(C)=O)c1nc(Cc2ccc(C(F)(F)F)cc2)no1 |
| 115 | > 500 |  |  | CC(=O)N[C@@H](Cc1ccc(OP(=O)(O)O)cc1)C(=O)N[C@@H](C)c1nc(Cc2cccc(C(F)(F)F)c2)no1 |
| 32 | > 500 |  |  | CC(=O)N[C@@H](Cc1ccc(OP(=O)(O)O)cc1)C(=O)N[C@@H](CO)c1nc(Cc2ccc(Br)cc2)no1 |
| 78 | 288 | > 500 |  | CC(=O)N[C@@H](Cc1ccc(OP(=O)(O)O)cc1)C(=O)N[C@@H](CCc1ccccc1)c1nc(Cc2ccc3ccccc3c2)no1 |
| 35 | > 500 | 263 |  | O=C(Cc1ccccc1)N[C@@H](Cc1ccc(OP(=O)(O)O)cc1)C(=O)N[C@@H](CO)c1nc(Cc2ccc(Cl)c(Cl)c2)no1 |
| 68 | > 500 | 368 |  | O=C(Cc1ccccc1)N[C@@H](Cc1ccc(OP(=O)(O)O)cc1)C(=O)N[C@@H](CO)c1nc(Cc2ccc3ccccc3c2)no1 |
| 65 | > 500 |  |  | CC(=O)N[C@@H](Cc1ccc(OP(=O)(O)O)cc1)C(=O)N[C@@H](C)c1nc(Cc2ccc(C)cc2)no1 |
| 72 | > 500 | > 500 |  | CC(=O)N[C@@H](Cc1ccc(OP(=O)(O)O)cc1)C(=O)N[C@@H](C)c1nc(Cc2ccc(Cl)c(Cl)c2)no1 |
| 292 | > 500 |  |  | CC(=O)N[C@@H](Cc1ccc(OP(=O)(O)O)cc1)C(=O)N[C@@H](CCC(N)=O)c1nc(Cc2ccc(C)cc2)no1 |
| 37 | 452 |  |  | CC(=O)N[C@@H](Cc1ccc(OP(=O)(O)O)cc1)C(=O)N[C@@H](CO)c1nc(Cc2ccc(I)cc2)no1 |
| > 500 | > 500 |  |  | CC(=O)N[C@@H](Cc1ccc(OP(=O)(O)O)cc1)C(=O)N[C@@H](CC(N)=O)c1nc(Cc2ccc(C(F)(F)F)cc2)no1 |
| 66 | > 500 |  |  | CC(=O)N[C@@H](Cc1ccc(OP(=O)(O)O)cc1)C(=O)N[C@@H](C)c1nc(Cc2ccc(Cl)cc2)no1 |
| 39 | > 500 |  |  | CC(=O)N[C@@H](Cc1ccc(OP(=O)(O)O)cc1)C(=O)N[C@@H](C)c1nc(Cc2ccc(Br)c(Br)c2)no1 |
| 274 | > 500 | 327 |  | CC(=O)N[C@@H](Cc1ccc(OP(=O)(O)O)cc1)C(=O)N[C@@H](CCC(N)=O)c1nc(Cc2ccc3ccccc3c2)no1 |
| 92 | > 500 |  |  | CC(=O)N[C@@H](Cc1ccc(OP(=O)(O)O)cc1)C(=O)N[C@@H](Cc1c[nH]c2ccccc12)c1nc(Cc2ccc(C(F)(F)F)cc2)no1 |
